Reference: ChEMBL document CHEMBL1149129, “Design and synthesis of 3'- and 5'-O-(3-benzenesulfonylfuroxan-4-yl)-2'-deoxyuridines: biological evaluation as hybrid nitric oxide donor-nucleoside anticancer agents” (2004)

Columns and labels:
[1] = In vitro percent nitric oxide released from the test compound was determined as the percent of nitrite (NO2-) produced in phosphate buffered saline at 1 hr; assay type: functional
How it was run: (§1)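 Compound (2 mM solution) in 0.1 M phosphate buffer, pH 7.4, without L-cysteine was incubated at 37 °C for 1 or 16 h in the absence of air. It was then exposed to air for 10 min at 25 °C and mixed with an equal volume of Griess reagent (sulfanilamide/N-naphthylethylenediamine). A540 was read after 10 min. Percent NO, as nitrite, came from a 0–100 µM sodium nitrite standard curve (±SEM, n = 3).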

Hs578Bst (Homo sapiens) = assay: In vitro cell cytotoxicity was determined against Hs 578.Bst cell line
[2] = In vitro percent nitric oxide released from the test compound was determined as the percent of nitrite (NO2-) produced in the present of L-cysteine in Phosphate buffer saline at 16 hr; assay type: functional
How it was run: (§2)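 Equal volumes of 0.2 mM compound and freshly prepared 3.6 mM L-cysteine, each in 0.1 M phosphate buffer, pH 7.4, were mixed and incubated at 37 °C for 1 or 16 h in the absence of air. After 10 min air exposure at 25 °C, an equal volume of Griess reagent was added and A540 read after 10 min. Nitrite was quantified against a 0–100 µM NaNO2 curve (±SEM, n = 3).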

143B [3] = assay: In vitro cell cytotoxicity was determined against 143B-LTK cell line; assay type: functional; settings: Homo sapiens
How it was run: (§3)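 Human 143B or 143B-LTK cells were grown in complete MEME with 10% FBS and seeded at 8×10^2 cells/well. After 24 h at 37 °C in 5% CO2, compound in medium was added and cells were incubated 3 days. Viability was read by MTT (4 h), with formazan dissolved in DMSO and A540 corrected for blanks. CC50 is the concentration cutting A540 to 50% of control (mean, n = 6).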

KBALB-STK = assay: In vitro cell cytotoxicity was determined against KBALB-STK cell line; assay type: functional; settings: Mus musculus
How it was run: (§4)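 Murine KBALB or KBALB-STK cells, or Hs578Bst human fibroblasts, were grown in complete DMEM with 10% FBS and seeded at 8×10^2 cells/well. After 24 h at 37 °C in 5% CO2, compound in medium was added for 3 days. MTT was added for 4 h, formazan dissolved in DMSO, and blank-corrected A540 read. CC50 is 50% of control A540 (mean, n = 6).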

KBALB cell line = assay: In vitro cell cytotoxicity was determined against KBALB cell line; assay type: functional; settings: Mus musculus; how it was run: as §4
EMT6 = assay: In vitro cell cytotoxicity was determined against EMT-6 cell line; assay type: functional; settings: Mus musculus
How it was run: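 Murine EMT-6 cells in complete Waymouth medium with 12.5% FBS were plated at 8×10^2 cells/well and preincubated 24 h (37 °C, 5% CO2). Compound in medium was then given for 3 days. MTT reduction was measured over 4 h, with DMSO solubilization and blank-corrected absorbance at 540 nm. CC50 is the concentration reducing A540 to 50% of control (mean, n = 6).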

[4] = In vitro percent nitric oxide released from the test compound was determined as the percent of nitrite (NO2-) produced in the present of L-cysteine in Phosphate buffer saline at 1 hr; assay type: functional; how it was run: as §2
143B [5] = assay: In vitro cell cytotoxicity was determined against 143B cell line; assay type: functional; settings: Homo sapiens; how it was run: as §3
[6] = In vitro percent nitric oxide released from the test compound was determined as the percent of nitrite (NO2-) produced in phosphate buffered saline at 16 hr; assay type: functional; how it was run: as §1

| Compound | NO release [1] [%] | CC50 (Hs578Bst (Homo sapiens)) [µM] | NO release [2] [%] | CC50 (143B [3]) [µM] | CC50 (KBALB-STK) [nM] | CC50 (KBALB cell line) [nM] | CC50 (EMT6) [nM] | NO release [4] [%] | CC50 (143B [5]) [µM] | NO release [6] [%] |
| --- | --- | --- | --- | --- | --- | --- | --- | --- | --- | --- |
| O=c1ccn([C@H]2C[C@H](O)[C@@H](COc3no[n+]([O-])c3S(=O)(=O)c3ccccc3)O2)c(=O)[nH]1 | 1.5 | 4.8 | 77.9 | 6.3 | 5400 | 4600 | 750 | 46 | 3.3 | 0.2 |
| O=S(=O)(c1ccccc1)c1no[n+]([O-])c1S(=O)(=O)c1ccccc1 | 0.2 | 0.1 | 38.8 | 0.028 | 600 | 520 | 100 | 22.7 | 0.04 | 0.4 |
| O=c1ccn([C@H]2C[C@H](Oc3no[n+]([O-])c3S(=O)(=O)c3ccccc3)[C@@H](CO)O2)c(=O)[nH]1 | 0.9 | 4.8 | 85.8 | 2.9 | 1700 | 790 | 80 | 45.6 | 0.96 | 0.2 |
| O=c1[nH]c(=O)n([C@H]2C[C@H](O)[C@@H](CO)O2)cc1I [IDOXURIDINE] | – | – | – | 100 | 0.088 | 0.06 | 0.009 | – | 90 | – |
| O=c1[nH]c(=O)n([C@H]2C[C@H](O)[C@@H](CO)O2)cc1F [FLOXURIDINE] | – | – | – | – | 100000 | 95000 | – | – | – | – |
| O=c1[nH]c(=O)n([C@H]2C[C@H](Oc3no[n+]([O-])c3S(=O)(=O)c3ccccc3)[C@@H](CO)O2)cc1I | 1.2 | 0.8 | 74.8 | 1.3 | 400 | 380 | 80 | 39.8 | 0.56 | 0.4 |
| O=c1[nH]c(=O)n([C@H]2C[C@H](Oc3no[n+]([O-])c3S(=O)(=O)c3ccccc3)[C@@H](CO)O2)cc1C(F)(F)F | 0.3 | 4.4 | 78.5 | 0.48 | 2000 | 3200 | 880 | 48.3 | 0.52 | 0.4 |
| O=c1[nH]c(=O)n([C@H]2C[C@H](Oc3no[n+]([O-])c3S(=O)(=O)c3ccccc3)[C@@H](CO)O2)cc1F | 0.4 | 4.4 | 73.9 | 0.84 | 840 | 2000 | 2000 | 41.5 | 0.24 | 0.2 |
| COc1no[n+]([O-])c1S(=O)(=O)c1ccccc1 | 1.1 | 0.68 | 44.8 | 0.32 | 440 | 480 | 560 | 12.3 | 0.07 | 1 |
| Cc1cn([C@H]2C[C@H](O)[C@@H](COc3no[n+]([O-])c3S(=O)(=O)c3ccccc3)O2)c(=O)[nH]c1=O | 2.2 | 6.8 | 36.8 | 5.6 | 4800 | 2800 | 2000 | 20.9 | 3.6 | 2.2 |
| Cc1cn([C@H]2C[C@H](Oc3no[n+]([O-])c3S(=O)(=O)c3ccccc3)[C@@H](CO)O2)c(=O)[nH]c1=O | 1.4 | 2 | 77.3 | 0.88 | 1000 | 560 | 2400 | 39.5 | 0.72 | 0.4 |
| Cc1cn([C@H]2C[C@H](O)[C@@H](CO)O2)c(=O)[nH]c1=O [DOXRIBTIMINE] | – | – | – | 700 | 650000 | 970000 | – | – | 600 | – |
| O=[N+]([O-])O[C@H]1CO[C@H]2[C@@H]1OC[C@H]2O[N+](=O)[O-] [ISOSORBIDE DINITRATE] | 3.5 | – | 2.6 | 7400 | 10000 | 97000 | 380000 | 1.9 | 7000 | 24 |
| O=c1[nH]c(=O)n([C@H]2C[C@H](O)[C@@H](COc3no[n+]([O-])c3S(=O)(=O)c3ccccc3)O2)cc1F | 0.8 | 0.076 | 68.7 | 2 | 60 | 48 | 60 | 41.6 | 3.2 | 0.7 |
| O=c1[nH]c(=O)n([C@H]2C[C@H](O)[C@@H](COc3no[n+]([O-])c3S(=O)(=O)c3ccccc3)O2)cc1I | 9.8 | 0.8 | 71.9 | 0.71 | 920 | 920 | 1000 | 28.3 | 0.54 | 9.9 |
